Source: ChEMBL document CHEMBL4007461, “Synthesis, Antiviral Potency, in Vitro ADMET, and X-ray Structure of Potent CD4 Mimics as Entry Inhibitors That Target the Phe43 Cavity of HIV-1 gp120” (J Med Chem, 2017)
In brackets after ≈: the same amount, converted by molar mass.

Assays:
[1] = system: Human immunodeficiency virus 1; assay: microbe, parasite or virus in culture; settings: Human immunodeficiency virus 1, subtype A2/D QG393.60M.ENV.B8
[2] = system: Human immunodeficiency virus 1; assay: microbe, parasite or virus in culture; settings: Human immunodeficiency virus 1, subtype A/G CRF02_AG clone 278
[3] = system: Human immunodeficiency virus 1; assay: Antiviral activity against ENV pseudotyped CCR5-tropic HIV1 subtype C 225925-2, clone 22; format: functional; settings: Human immunodeficiency virus 1, subtype C 225925-2, clone 22
Summary of the method: (§1)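 Env-pseudotyped viruses made by co-transfecting HEK293T cells with an Env-deleted pSG3 backbone (8 µg) and an Env-expression plasmid (8 µg). Supernatants were harvested 2 days after transfection, filtered, titered and stored at −80 °C. They were used for single-cycle infection, and IC50 was taken from percent inhibition.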

Cytochrome P450 2D6 = Cytochrome P450 2D6 (Homo sapiens, UniProt P10635); assay: Inhibition of CYP2D6 in human liver microsomes using dextromethorphan as substrate after 5 mins in presence of NADPH by LC-MS/MS analysis; format: ADME
[4] = system: Human immunodeficiency virus 1; assay: microbe, parasite or virus in culture; settings: Human immunodeficiency virus 1, AC10.0, clone 29
[5] = system: Human immunodeficiency virus 1; assay: Antiviral activity against ENV pseudotyped CCR5-tropic HIV1 p9021_14.B2.4571; format: functional; settings: Human immunodeficiency virus 1, p9021_14.B2.4571
[6] = Apparent permeability from basolateral to apical side in human Caco2 cells at 10 uM at pH 7.4 by LC-MS/MS analysis; format: ADME, cell-based; settings: Caco-2, pH 7.4
Summary of the method: (§2)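 Caco-2 cells, passage 40-60, seeded on Transwell inserts at 1 x 10^5 cells/cm2 and grown 20 days in DMEM. Monolayers equilibrated 40 min in HBSS. Donor: compound at 10 µM final, 1% DMSO, in HBSS pH 7.4 with lucifer yellow as integrity marker. Sampled at 120 min, A-B and B-A, in duplicate, by LC-MS/MS. Papp = (dQ/dt)/(C0 × A); efflux ratio = Papp(B-A)/Papp(A-B).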

[7] = system: Vesicular stomatitis virus; assay: Antiviral activity against G-glycoprotein expressing VSV; format: functional
Summary of the method: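 VSV-G pseudovirus made in HEK293T cells from pVPack-VSV-G, MLV gag-pol pVPack-GP and pFB-luc plasmids. Virus was preincubated 30 min with graded compound concentrations, then added to U87-CD4-CXCR4 cells (1 x 10^4/well, plated overnight).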

MT2 = assay: Cytotoxicity against human MT2 cells incubated for 4 days by XTT assay; format: cell-based; settings: mt2, 96 h, 96 h
Summary of the method: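 Run alongside the MT-2 multicycle infection assay. Compound at graded concentrations mixed with an equal volume of MT-2 cells (10^5 cells/ml). Medium replaced next day and culture continued four days.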

[8] = system: Human immunodeficiency virus 1; assay: Antiviral activity against ENV pseudotyped CCR5-tropic HIV1 subtype D QA013.70I.ENV.M12; format: functional; settings: Human immunodeficiency virus 1, subtype D QA013.70I.ENV.M12
Summary of the method: as §1

[9] = Unbound fraction in human plasma at 5 uM by LC-MS/MS based equilibrium dialysis; format: ADME, cell-free
[10] = system: Human immunodeficiency virus 1; assay: Antiviral activity against ENV pseudotyped CCR5-tropic HIV1 subtype D QD435.100M.ENV.E1; format: functional; settings: Human immunodeficiency virus 1, subtype D QD435.100M.ENV.E1
[11] = system: Human immunodeficiency virus 1; assay: microbe, parasite or virus in culture; settings: Human immunodeficiency virus 1, subtype D/A BF535.W6M.ENV.A1
[12] = molecular target: Voltage-gated inwardly rectifying potassium channel KCNH2 (Homo sapiens, UniProt Q12809); assay: Inhibition of human ERG expressed in CHO cells by patch clamp electrophysiology assay; format: cell-based
[13] = system: Human immunodeficiency virus 1; assay: microbe, parasite or virus in culture; settings: Human immunodeficiency virus 1, subtype A/G CRF02_AG clone 263
[14] = Apparent permeability from apical to basolateral side in human Caco2 cells at 10 uM at pH 7.4 by LC-MS/MS analysis; format: ADME, cell-based; settings: Caco-2, pH 7.4
Summary of the method: as §2

[15] = system: Human immunodeficiency virus 1; assay: microbe, parasite or virus in culture; settings: Human immunodeficiency virus 1, subtype C QB099.391 M.ENV.B1
[16] = system: Human immunodeficiency virus 1; assay: Antiviral activity against ENV pseudotyped CCR5-tropic HIV1 subtype C 6936-2, clone 21; format: functional; settings: Human immunodeficiency virus 1, subtype C 6936-2, clone 21
Summary of the method: as §1

Cytochrome P450 3A4 = Cytochrome P450 3A4 (Homo sapiens, UniProt P08684); assay: Inhibition of CYP3A4 in human liver microsomes using midazolam as substrate after 5 mins in presence of NADPH by LC-MS/MS analysis; format: ADME
[17] = system: Human immunodeficiency virus 1; assay: microbe, parasite or virus in culture; settings: Human immunodeficiency virus 1, subtype A QB726.70M.ENV.C4
[18] = system: Human immunodeficiency virus 1; assay: Antiviral activity against ENV pseudotyped CCR5-tropic HIV1 subtype D QD435.100M.ENV.A4; format: functional; settings: Human immunodeficiency virus 1, subtype D QD435.100M.ENV.A4
Summary of the method: as §1

[19] = Aqueous solubility of the compound at 1 to 100 uM in PBS at pH 7.4 after 2 hrs by turbidimetric analysis; format: physicochemical
Summary of the method: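 DMSO stocks diluted 1:100 into phosphate-buffered saline pH 7.4, giving 1, 3, 10, 30 and 100 µM final in 1% DMSO. Seven replicate wells per concentration, incubated 2 h at 37 °C, absorbance read at 620 nm. Solubility taken as the concentration giving absorbance above the 1% DMSO vehicle.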

[20] = system: Human immunodeficiency virus 1; assay: Antiviral activity against ENV pseudotyped CCR5-tropic HIV1 subtype C 25711-2, clone 4; format: functional; settings: Human immunodeficiency virus 1, subtype C 25711-2, clone 4
[21] = Cytotoxicity against human TZM-bl cells incubated for 3 days by XTT assay; format: cell-based; settings: TZM-bl cells
Summary of the method: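 TZM-bl cells, 1 x 10^4/well, cultured overnight at 37 °C. Compounds added at graded concentrations for three days.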

[22] = Metabolic stability in human liver microsomes assessed as compound remaining at 45 mins in presence of NADPH by LC-MS/MS analysis; format: ADME, microsome; settings: read-out: Stability
[23] = system: Human immunodeficiency virus 1; assay: microbe, parasite or virus in culture; settings: Human immunodeficiency virus 1, pCAAN5342 clone A2
[24] = Inhibition of CYP1A in human liver microsomes using ethoxyresorufin as substrate after 5 mins in presence of NADPH by LC-MS/MS analysis
[25] = system: Human immunodeficiency virus 1; assay: microbe, parasite or virus in culture; settings: Human immunodeficiency virus 1, subtype C Du422, clone 1
[26] = Intrinsic clearance in human liver microsomes assessed per mg protein in presence of NADPH by LC-MS/MS analysis; format: ADME, microsome; settings: read-out: CLH
[27] = system: Human immunodeficiency virus 1; assay: Antiviral activity against ENV pseudotyped CCR5-tropic HIV1 p1054.TC4.1499; format: functional; settings: Human immunodeficiency virus 1, p1054.TC4.1499
[28] = Inhibition of HIV1 HXB2 gp120-mediated cell to cell fusion using human MAGI-CCR5 cells as indicator cells and Env/Tat-expressing HL2/3 cells as effector cells preincubated with MAGI-CCR5 cells for 1 hr followed by HL2/3 cells addition by beta-galactosidase reporter gene assay; settings: Human immunodeficiency virus 1, HXB2
Cytochrome P450 2C9 = Cytochrome P450 2C9 (Homo sapiens, UniProt P11712); assay: Inhibition of CYP2C9 in human liver microsomes using tolbutamide as substrate after 60 mins in presence of NADPH by LC-MS/MS analysis; format: ADME
[29] = Inhibition of HIV1 reverse transcriptase by colorimetric assay; set-up: species or system Human immunodeficiency virus 1
Summary of the method: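 HIV-1 reverse transcriptase activity measured with a commercial colorimetric reverse transcriptase kit, following the maker's instructions.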

Cytochrome P450 2C19 = Cytochrome P450 2C19 (Homo sapiens, UniProt P33261); assay: Inhibition of CYP2C19 in human liver microsomes using mephenytoin as substrate after 60 mins in presence of NADPH by LC-MS/MS analysis; format: ADME
[30] = system: Human immunodeficiency virus 1; assay: Antiviral activity against HIV1 HXB2 pseudovirus infected in human TZM-bl cells assessed as inhibition of viral entry treated 4 hrs post infection measured after 48 hrs by luciferase reporter gene assay; format: functional

Chain of Cytochrome P450 2C19 (P33261 whole entry): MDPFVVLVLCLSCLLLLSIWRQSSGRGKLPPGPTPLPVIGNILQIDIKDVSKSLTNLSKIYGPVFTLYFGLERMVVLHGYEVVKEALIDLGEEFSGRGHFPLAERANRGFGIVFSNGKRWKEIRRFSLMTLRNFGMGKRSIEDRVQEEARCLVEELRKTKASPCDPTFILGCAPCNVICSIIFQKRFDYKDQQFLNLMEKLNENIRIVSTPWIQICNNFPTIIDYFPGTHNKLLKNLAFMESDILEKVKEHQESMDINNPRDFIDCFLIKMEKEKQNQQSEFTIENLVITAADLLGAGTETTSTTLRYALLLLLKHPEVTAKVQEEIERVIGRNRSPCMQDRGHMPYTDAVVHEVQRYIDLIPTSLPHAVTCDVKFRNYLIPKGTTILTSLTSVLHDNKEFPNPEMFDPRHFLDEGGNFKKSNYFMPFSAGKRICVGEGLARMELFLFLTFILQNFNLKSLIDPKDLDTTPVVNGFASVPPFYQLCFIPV
Chain of Voltage-gated inwardly rectifying potassium channel KCNH2 (Q12809 whole entry): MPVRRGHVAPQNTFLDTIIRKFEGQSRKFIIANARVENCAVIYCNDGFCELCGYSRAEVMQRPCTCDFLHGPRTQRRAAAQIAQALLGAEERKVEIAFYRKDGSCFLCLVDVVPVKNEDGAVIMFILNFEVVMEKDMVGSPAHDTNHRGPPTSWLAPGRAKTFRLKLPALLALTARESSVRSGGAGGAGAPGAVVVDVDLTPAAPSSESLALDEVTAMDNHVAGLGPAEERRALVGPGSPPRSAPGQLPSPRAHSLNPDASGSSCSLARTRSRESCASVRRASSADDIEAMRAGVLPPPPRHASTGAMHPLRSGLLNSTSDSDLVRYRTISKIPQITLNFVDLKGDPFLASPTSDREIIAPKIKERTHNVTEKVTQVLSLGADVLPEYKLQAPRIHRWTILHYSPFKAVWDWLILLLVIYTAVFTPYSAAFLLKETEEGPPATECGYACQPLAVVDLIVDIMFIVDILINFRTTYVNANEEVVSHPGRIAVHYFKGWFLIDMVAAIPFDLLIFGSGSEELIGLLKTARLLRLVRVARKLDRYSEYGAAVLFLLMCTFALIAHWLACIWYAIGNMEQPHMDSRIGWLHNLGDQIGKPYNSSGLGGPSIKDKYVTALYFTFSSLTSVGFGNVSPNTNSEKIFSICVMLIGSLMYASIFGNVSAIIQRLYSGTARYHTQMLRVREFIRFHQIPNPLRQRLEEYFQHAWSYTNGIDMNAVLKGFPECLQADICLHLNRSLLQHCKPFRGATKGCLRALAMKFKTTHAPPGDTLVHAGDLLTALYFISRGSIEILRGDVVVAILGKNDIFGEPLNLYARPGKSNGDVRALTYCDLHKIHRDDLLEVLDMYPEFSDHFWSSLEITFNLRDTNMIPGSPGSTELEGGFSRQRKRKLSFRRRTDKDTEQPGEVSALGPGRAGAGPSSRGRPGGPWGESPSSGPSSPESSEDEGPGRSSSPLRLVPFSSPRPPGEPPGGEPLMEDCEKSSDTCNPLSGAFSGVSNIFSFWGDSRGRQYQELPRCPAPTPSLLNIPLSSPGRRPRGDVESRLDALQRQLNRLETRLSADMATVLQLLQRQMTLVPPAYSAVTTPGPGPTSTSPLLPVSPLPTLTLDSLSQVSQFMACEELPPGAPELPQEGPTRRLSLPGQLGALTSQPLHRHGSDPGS
Chain of Cytochrome P450 2C9 (P11712 whole entry): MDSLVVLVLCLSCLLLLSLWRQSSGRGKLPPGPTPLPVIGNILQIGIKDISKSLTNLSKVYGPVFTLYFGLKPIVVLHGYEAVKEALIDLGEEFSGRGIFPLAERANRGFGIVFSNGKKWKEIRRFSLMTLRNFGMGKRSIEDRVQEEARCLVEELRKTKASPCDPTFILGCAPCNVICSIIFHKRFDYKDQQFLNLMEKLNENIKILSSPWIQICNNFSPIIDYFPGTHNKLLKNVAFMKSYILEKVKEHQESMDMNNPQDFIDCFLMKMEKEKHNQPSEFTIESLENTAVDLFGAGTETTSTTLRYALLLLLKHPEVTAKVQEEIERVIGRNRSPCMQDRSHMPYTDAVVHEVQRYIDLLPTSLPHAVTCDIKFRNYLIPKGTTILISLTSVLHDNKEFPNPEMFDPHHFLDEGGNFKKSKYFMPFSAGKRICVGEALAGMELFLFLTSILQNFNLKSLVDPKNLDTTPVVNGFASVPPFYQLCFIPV
Chain of Cytochrome P450 3A4 (P08684 whole entry): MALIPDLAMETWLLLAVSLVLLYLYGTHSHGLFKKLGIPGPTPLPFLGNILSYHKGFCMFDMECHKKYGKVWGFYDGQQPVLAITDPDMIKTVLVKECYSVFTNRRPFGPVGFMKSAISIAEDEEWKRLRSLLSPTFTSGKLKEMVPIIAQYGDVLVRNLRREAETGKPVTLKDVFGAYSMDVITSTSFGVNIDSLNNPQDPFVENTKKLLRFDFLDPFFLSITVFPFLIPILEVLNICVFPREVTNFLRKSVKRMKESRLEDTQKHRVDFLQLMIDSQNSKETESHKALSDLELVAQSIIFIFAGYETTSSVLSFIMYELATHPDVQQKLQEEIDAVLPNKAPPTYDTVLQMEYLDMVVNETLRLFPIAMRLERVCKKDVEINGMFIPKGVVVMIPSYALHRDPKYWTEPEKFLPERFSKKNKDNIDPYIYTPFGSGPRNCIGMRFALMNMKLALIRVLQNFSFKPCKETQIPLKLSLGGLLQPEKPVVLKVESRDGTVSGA
Chain of Cytochrome P450 2D6 (P10635 whole entry): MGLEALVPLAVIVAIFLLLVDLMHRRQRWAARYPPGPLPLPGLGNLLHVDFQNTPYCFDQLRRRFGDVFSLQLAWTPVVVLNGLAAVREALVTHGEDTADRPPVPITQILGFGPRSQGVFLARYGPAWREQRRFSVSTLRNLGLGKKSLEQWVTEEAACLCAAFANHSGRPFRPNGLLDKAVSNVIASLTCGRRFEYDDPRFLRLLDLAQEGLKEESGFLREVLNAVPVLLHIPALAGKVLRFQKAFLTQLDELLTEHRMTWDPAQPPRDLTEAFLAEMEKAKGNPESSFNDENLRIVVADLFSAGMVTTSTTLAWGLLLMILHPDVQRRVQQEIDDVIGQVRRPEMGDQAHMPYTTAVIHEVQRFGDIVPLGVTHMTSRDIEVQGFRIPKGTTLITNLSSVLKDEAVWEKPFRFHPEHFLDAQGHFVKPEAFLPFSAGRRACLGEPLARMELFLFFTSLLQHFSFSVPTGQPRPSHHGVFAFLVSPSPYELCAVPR

NCC(NC(=O)c1ccc(-c2cc(F)c(Cl)c(F)c2)[nH]1)c1ncc(CO)s1 (stereo in doubt)
IC50 [1]: 0.27 µM | IC50 [2]: 0.5 µM | IC50 [3]: 0.33 µM | IC50 (Cytochrome P450 2D6): > 25 µM | IC50 [4]: 0.5 µM | IC50 [5]: 0.31 µM | Papp B→A at 10 µM [6]: 17.2 ×10⁻⁶ cm/s | IC50 [7]: 26 µM | CC50 (MT2): 37 µM | IC50 [8]: 0.5 µM | fraction unbound at 5 µM [9]: 0.1 | IC50 [10]: 0.5 µM | IC50 [11]: 0.94 µM | IC50 [12]: 14.1 µM | IC50 [13]: 0.6 µM | Papp A→B at 10 µM [14]: 1.17 ×10⁻⁶ cm/s | IC50 [15]: 0.51 µM | IC50 [16]: 0.31 µM | IC50 (Cytochrome P450 3A4): > 25 µM | IC50 [17]: 0.51 µM | IC50 [18]: 0.32 µM | solubility kinetic at 2 h [19]: 65 µM (≈ 26.8 µg/mL) | IC50 [20]: 0.52 µM | CC50 at 72 h [21]: 39.5 µM | remaining at […] [22]: 97.4% | IC50 [23]: 0.6 µM | IC50 [24]: > 25 µM | IC50 [25]: 0.32 µM | microsomal CLint [26]: < 10 µL/min/mg | IC50 [27]: 0.65 µM | IC50 [28]: 13.3 µM | IC50 (Cytochrome P450 2C9): > 25 µM | IC50 [29]: 8.4 µM | IC50 (Cytochrome P450 2C19): > 25 µM

Cc1cn([C@H]2C[C@H](N=[N+]=[N-])[C@@H](CO)O2)c(=O)[nH]c1=O [ZIDOVUDINE]
inhibition (INH) [30]: 50%
